Experimental data: PMC11378026 (RSC Advances, 2024)
Values after ≈ are worked out from the molar mass of the structure shown. Read-outs that look alike come from different tables or passages of the source.

Experiments:
[1] = system: breast cancer (MCF-7) cell line; test: MTT cytotoxicity assay on MCF-7 cells; type: cell-based, human
[2] = system: breast epithelial (MCF10A) cell line; test: MTT cytotoxicity assay on MCF10A cells; type: cell-based; settings: Homo sapiens, MCF-10A, read-out: IC50 (μg mL^−1) ± SD against MCF-10A
Method in brief: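 Mycoplasma-free MCF-10A cells, run in triplicate, were exposed to increasing doses of test compound, with 5-fluorouracil as positive control. MTT was added for 4 h, formazan was dissolved in DMSO, and absorbance was read at 570 and 630 nm. Viability = (A − A0)/(ANC − A0), using mean absorbances of treated, blank and cells-only wells. IC50 was derived from viability.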

[3] = system: breast cancer cells; settings: cited from earlier work

Question: For `O=c1[nH]cc(F)c(=O)[nH]1` [5-FU, 5-fluorouracil, reference compound], which IC50 ([1]; Homo sapiens, MCF7, read-out: IC50 (μg mL^−1) ± SD against MCF-7) is on record?
Answer: The IC50 was 28.3 ± 1.89 µg/mL (≈ 218 µM).

Question: What about the “Selectivity index (SI)” value ([1]; cancer MCF-7 cells over healthy MCF10A cells) of the same compound?
Answer: The value was 1.45.

Question: What about the IC50 [2] of the same compound?
Answer: Its IC50 is 41 ± 1.89 µg/mL (≈ 315 µM).

Question: Which IC50 ([3]; ref S2) does the source give for `N.N.O=C([O-])C1(C(=O)[O-])CCC1.[Pt+2]` [Carboplatin] here?
Answer: The IC50 was 73.5 µM.

Question: With `N.N.[Cl][Pt][Cl]` [Cisplatin] as the compound, how does the IC50 ([3]; ref S1) read?
Answer: Its IC50 is 12.2 µM.

Question: For `O=C1[O][Pt]2([NH][C@@H]3CCCC[C@H]3[NH]2)[O]C1=O` [Oxaliplatin], which IC50 ([3]; ref S2) is on record?
Answer: Its IC50 is 21.9 µM.
